CCR6 antagonist: antagonists of human CCR6 receptor. P51684. CHO-K1 CCR6 PathHunter beta-arrestin, luminescence, CCL20-stimulated. inhibition, % at 20 µM. 340,000 compounds, 0.49% hits;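 active = compounds whose inhibition of the agonist-driven luminescence signal at 20 µM reaches about 50%, limit read from the data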;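 note: cells stimulated with CCL20 at 14 nM final; plate controls were DMSO with CCL20 for no effect and DMSO without agonist for full effect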
Target sequence (P51684 whole entry, looked up): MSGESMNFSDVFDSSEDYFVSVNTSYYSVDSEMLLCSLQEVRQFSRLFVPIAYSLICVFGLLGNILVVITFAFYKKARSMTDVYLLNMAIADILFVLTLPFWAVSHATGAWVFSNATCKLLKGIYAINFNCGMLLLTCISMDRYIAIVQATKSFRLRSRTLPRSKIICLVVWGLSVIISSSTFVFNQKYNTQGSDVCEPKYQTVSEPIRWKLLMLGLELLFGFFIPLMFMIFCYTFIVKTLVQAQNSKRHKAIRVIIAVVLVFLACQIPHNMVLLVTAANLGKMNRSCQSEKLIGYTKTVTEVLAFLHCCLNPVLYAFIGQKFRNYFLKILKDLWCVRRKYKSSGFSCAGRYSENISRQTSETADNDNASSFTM
EBI2 block: EBI2 (human) antagonism; EBI2 beta-arrestin recruitment, luminescence, 7a,25-OHC stimulated; AID 651636; P32249; inhibition, % at 5 µM; 360,000 compounds, 0.81% hits; in the data active = inhibition above about 38%;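 note: enzyme fragment complementation signal reports receptor beta-arrestin coupling in cells; 0% = agonist plus DMSO wells and 100% = wells without agonist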
Target sequence (P32249 whole entry, looked up, the tested form may be a part): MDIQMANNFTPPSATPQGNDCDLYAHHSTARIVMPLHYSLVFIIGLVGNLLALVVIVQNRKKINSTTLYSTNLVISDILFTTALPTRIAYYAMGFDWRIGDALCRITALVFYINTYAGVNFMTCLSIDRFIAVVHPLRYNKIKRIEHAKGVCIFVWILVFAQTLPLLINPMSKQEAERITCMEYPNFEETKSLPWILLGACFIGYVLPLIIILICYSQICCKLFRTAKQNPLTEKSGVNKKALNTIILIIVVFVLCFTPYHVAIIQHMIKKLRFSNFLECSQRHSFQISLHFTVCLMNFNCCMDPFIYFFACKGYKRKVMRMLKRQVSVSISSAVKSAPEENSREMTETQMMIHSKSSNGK
APJ agonist: APJ receptor agonism | P35414 | CHO-K1 APJ PathHunter beta-arrestin, luminescence; 0% DMSO wells, 100% apelin | activation, % at 20 µM | 330,000 compounds, 0.11% hits;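 active = activation more than six SD over the plate average, tested at 20 µM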;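 note: 0% = DMSO alone and 100% = apelin-13 at 10 nM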
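Test system: CHO-K1 APJ beta-arrestin complementation cell line. Amount: cell density 1000 per well. Controls: DMSO negative, 10 nM Apelin-13 positive. Signal: luminescent beta-gal fragment complementation, chemiluminescent substrate. Read-out basis: agonist-driven arrestin binding to APJ. Timing: compound stimulation 90 min at 25 °C, detection 60 min.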
APJ antagonist: APJ receptor antagonism; P35414; CHO-K1 APJ beta-arrestin complementation, luminescence; inhibition, % at 20 µM; 330,000 compounds, 0.32% hits;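 active = inhibition above about 40% at 20 µM, limit read from the data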;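 note: cells challenged with 10 nM apelin-13 agonist together with compound; plate controls were apelin-13 plus DMSO wells for no effect and DMSO wells lacking apelin-13 for full effect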
CXCR6 inh: inhibitors of human CXCR6 receptor; O00574; CHO-K1 PathHunter CXCR6 beta-arrestin, luminescence; inhibition, % at 20 µM; 360,000 compounds, 0.36% hits; in the data active = inhibition above about 34%, passing the limit was not always enough;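 note: antagonist mode with CXCL16 agonist at 10 nM final; 0% = 10 nM CXCL16 with DMSO and 100% = unstimulated wells without agonist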
EBI2 antag conf: EBI2 (human) antagonism, single concentration confirmation. shares compounds with EBI2 block. EBI2 beta-arrestin luminescence, 7a,25-OHC antagonism. inhibition, % at 5 µM. 2,400 compounds, 29% hits;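 active = inhibition of at least 50%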
EBI2 ag: counter-screen for EBI2 antagonists: EBI2 agonist activity; shares compounds with EBI2 block; EBI2-expressing cells, agonist mode, luminescence, 60 min; 0% vehicle, 100% 7α,25-dihydroxycholesterol control; activation, % at 5 µM; 2,400 tested, under 10 active; AID 652000;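 active = activation of at least 50%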
bGal counter: beta-galactosidase inhibition counter-screen | shares compounds with EBI2 block | purified beta-galactosidase, luminescent Galacton Star, 15 min | inhibition, % at 5 µM | 2,400 compounds, 1% hits | AID 652176;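 active = replicate-average signal at least 3 plate SD below neutral wells, shown as high inhibition, flagging enzyme-inhibiting false positives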;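 note: 0% = DMSO wells with enzyme and 100% = wells lacking enzyme; higher means stronger loss of beta-gal luminescence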
Starred values were filed as active, the others as inactive; nt = no result given. The list is not random: actives were taken first. Their share in the collection is about 1.5%.

SMILES	CCR6 antagonist	EBI2 block	APJ agonist	APJ antagonist	CXCR6 inh	EBI2 antag conf	EBI2 ag	bGal counter
Cn1nccc1-c1ccc(C(=O)NCc2ccco2)c2occc12	nt	-9.4	nt	nt	4.0	nt	nt	nt
COC(=O)C1CCN(C(=O)COc2ccc(Cl)cc2)CC1	-2.7	61.7*	0.5	7.3	2.5	57.3*	0.6	9.7
COc1ccc(NC(=O)C2CCC(CNS(=O)(=O)c3cccs3)CC2)cc1 (stereo not given)	14.1	46.7*	-2.1	4.0	-11.7	16.3	1.1	5.3
CC(C)Nc1ncnc2c1ncn2[C@H]1CN(Cc2ccc(-c3ccccc3)cc2)C[C@@H](CO)O1	nt	44.1*	nt	nt	-3.6	26.8	-0.2	-13.1
COC(=O)c1ccc(Oc2ccc(S(=O)(=O)N3CCCCC3)cc2N)cc1	14.5	35.5*	-0.8	4.6	-0.2	14.0	-0.1	5.2
N#Cc1nc(COc2ccc(Br)cc2)oc1N1CCN(Cc2ccccc2)CC1	15.1	43.1*	nt	nt	-0.4	15.0	-1.1	-7.0
COC(=O)c1ccc(C2C(Oc3ccc(OC)cc3)C(=O)N2CCc2ccc(F)cc2)cc1 (stereo not given)	-10.2	42.2*	-2.2	17.2	-0.8	16.3	-0.8	-9.9
CCNC(=O)C1(C)CCCN(C(=O)c2cccnc2Oc2ccccc2)C1 (stereo not given)	nt	4.8	nt	nt	-1.7	nt	nt	nt
Cc1nn(-c2ccccc2)c(C)c1/C=N/NC(=O)c1cc(-c2ccc(Br)s2)[nH]n1	-5.7	59.1*	-3.1	-8.7	11.0	22.1	0.1	8.4
COC(=O)[C@]12CCCCC=C1N(Cc1ccc(Cl)cc1Cl)C(=O)[C@H](CC(=O)NCCc1ccccc1OC)C2	nt	23.9	nt	nt	15.2	nt	nt	nt
CCOC(=O)c1coc(C(=O)OCC)c1C(=O)OCC	2.9	-10.7	nt	nt	8.1	nt	nt	nt
Cc1cc2nc(-c3cccc(Br)c3)c(CC3CCCCC3)n2c(C)c1Br	nt	-1.1	nt	nt	1.7	nt	nt	nt
CC(=O)c1ccc(S(=O)(=O)N2CCN(CCOc3ccccc3)CC2)cc1	10.4	19.8	-1.9	4.6	-1.7	nt	nt	nt
COc1cc(/C=N/NC(=O)COc2ccc(Cl)cc2)ccc1OS(=O)(=O)c1ccc(C)cc1	9.2	42.4*	6.6	-20.6	-3.4	4.6	-1.3	-6.3
Cc1ccccc1OCc1nc2ccccc2c(=O)n1/N=C/c1c[nH]c2ccccc12	-9.4	11.4	-2.6	0.3	-9.5	nt	nt	nt
COc1cccc(/C=N/NC(=O)c2ccc(OCc3cccc(Br)c3)cc2)c1	-9.4	24.0	2.5	-8.3	-1.8	nt	nt	nt
COCCNc1nc(Nc2ccc(C(=O)OC)cc2)c2sccc2n1	nt	6.1	nt	nt	3.8	nt	nt	nt
CCOC(=O)c1ccc(-n2cnc(-c3ccc([N+](=O)[O-])cc3)c2)cc1	nt	49.9*	nt	nt	-3.6	20.0	0.1	7.5
CN(C)CCCN(C(=O)CCSc1ccccc1)c1nc2cc3c(cc2s1)OCO3	28.6	13.9	-3.5	14.3	-4.0	nt	nt	nt
COC(=O)/C=C1\SC(=Nc2ccccc2)NC1=O	11.1	52.3*	-2.2	14.7	8.4	59.4*	-0.8	-11.8
C=CCC1(CC=C)CCCN1C(=O)C1CCC(=O)N(CCc2ccccc2)C1 (stereo not given)	10.4	45.5*	13.8	16.9	-1.7	36.1	-0.6	-17.3
O=c1[nH]c2cc(F)ccc2c2ccc(F)cc12	8.0	5.7	nt	nt	-12.0	nt	nt	nt
COc1cccc(CN2CCN(C(=O)c3cccc(OC)c3)CC2)c1	13.1	-4.4	-1.5	4.0	2.6	nt	nt	nt
Cc1cccc2c1-c1sc(C(=O)N3CCc4ccccc4C3)cc1CO2	9.1	10.8	-2.3	2.3	-2.5	nt	nt	nt
Cc1cccc2c1-c1sc(C(=O)N3CCCCC3)cc1CO2	16.0	77.6*	-3.5	8.1	-12.5	71.1*	0.1	3.8
SMILES	CCR6 antagonist	EBI2 block	APJ agonist	APJ antagonist	CXCR6 inh	EBI2 antag conf	EBI2 ag	bGal counter
Cc1nnc(SCc2nnc(-c3cccs3)o2)n1Cc1ccccc1	2.4	-10.8	-1.0	-5.5	9.6	nt	nt	nt
CCN1CCN(C(=O)c2cc3c(s2)-c2c(C)cccc2OC3)CC1	8.0	91.5*	-2.6	11.8	-1.2	78.1*	0.8	7.0
CCCCCCc1nc(C(N)=O)c2[nH]c(=O)n(-c3ccc(OCC)cc3)c2n1	-2.9	8.0	-3.3	-0.5	-0.7	nt	nt	nt
COc1cc(/C=N/NC(=O)CSc2cc(C)c(Br)cc2C)ccc1O	-8.0	58.7*	2.6	-1.2	-19.5	8.7	-1.2	-14.1
CCCCc1ccc(NC(=O)CSc2nc(=O)n(CCN(CC)CC)c3c2CCCC3)cc1	13.3	51.1*	1.0	27.0	8.1	19.8	0.8	3.0
C=CCNC(=O)/C(C#N)=C/c1ccc(OS(=O)(=O)c2ccc(C)cc2)c(OC)c1	-3.5	52.4*	nt	nt	3.7	76.0*	2.4	3.9
CCCN(CC(=O)Nc1ccccc1C)C(=O)c1cccc(-n2cnnn2)c1	3.0	-3.7	-2.6	4.2	3.0	nt	nt	nt
O=C(/C=C/c1ccc(Cl)cc1)N1CCN(CCN2C(=O)c3cccc4cccc(c34)C2=O)CC1	18.6	96.7*	nt	nt	0.4	80.8*	-0.5	-12.1
OC1(c2ccc3c(c2)OCO3)CCN(Cc2ccc(F)cc2)CC1	8.0	8.4	-2.6	-1.7	-5.6	nt	nt	nt
Cc1ccc(C(C)C)c(OCCNC(=O)c2cncc(Br)c2)c1	15.5	49.6*	-2.8	-28.6	-7.9	27.2	-2.0	-4.0
O=C(CSc1nc2ccc(Nc3nc(N4CCCC4)nc(N4CCCC4)n3)cc2s1)NCc1ccco1	3.9	48.9*	3.3	0.8	-1.5	17.6	-0.8	-10.5
Cc1cccc(OCC(=O)N2CCC3(CC2)CC(=O)c2ccccc2O3)c1	6.8	30.8	-0.8	9.5	-1.5	nt	nt	nt
C[C@H](CO)N1C[C@H](C)[C@@H](CN(C)S(C)(=O)=O)OCc2cnnn2CCCC1=O	nt	1.8	nt	nt	-5.1	nt	nt	nt
CCOc1ccc(OCC(=O)N2CCC3(CC2)CC(=O)c2ccccc2O3)cc1	13.1	84.4*	-1.1	-47.3	-1.2	51.7*	-0.1	-16.6
Cn1c(CCN2CCN(c3ccccn3)CC2)nc2cc(NC(=O)COc3ccccc3)ccc21	4.7	-3.4	0.4	-33.2	2.6	nt	nt	nt
Nc1sc(Cc2ccccc2)cc1C(=O)c1c(-c2ccccc2)[nH]c2ccccc12	nt	15.2	nt	nt	nt	nt	nt	nt
NS(=O)(=O)c1cccc(NC(=O)CSc2nnc(-c3ccncc3)n2C2CC2)c1	16.5	-18.7	-4.2	9.9	3.9	nt	nt	nt
O=C(Nc1cnn(Cc2ccc(Cl)c(Cl)c2)c1)C12CC3CC(CC(C3)C1)C2	7.4	41.5*	-3.4	-3.4	-12.2	32.1	1.0	3.5

Screening data from PubChem.
